This passage reports inhibition and IC50 results from ChEMBL document CHEMBL1765045, “Fine-tuning the selectivity of aldosterone synthase inhibitors: structure-activity and structure-selectivity insights from studies of heteroaryl substituted 1,2,5,6-tetrahydropyrrolo[3,2,1-ij]quinolin-4-one derivatives” (J Med Chem, 2011).

In series [1] the target is T1, Cytochrome P450 11B2, mitochondrial (Homo sapiens, UniProt P19099).
T1 sequence (P19099 whole entry): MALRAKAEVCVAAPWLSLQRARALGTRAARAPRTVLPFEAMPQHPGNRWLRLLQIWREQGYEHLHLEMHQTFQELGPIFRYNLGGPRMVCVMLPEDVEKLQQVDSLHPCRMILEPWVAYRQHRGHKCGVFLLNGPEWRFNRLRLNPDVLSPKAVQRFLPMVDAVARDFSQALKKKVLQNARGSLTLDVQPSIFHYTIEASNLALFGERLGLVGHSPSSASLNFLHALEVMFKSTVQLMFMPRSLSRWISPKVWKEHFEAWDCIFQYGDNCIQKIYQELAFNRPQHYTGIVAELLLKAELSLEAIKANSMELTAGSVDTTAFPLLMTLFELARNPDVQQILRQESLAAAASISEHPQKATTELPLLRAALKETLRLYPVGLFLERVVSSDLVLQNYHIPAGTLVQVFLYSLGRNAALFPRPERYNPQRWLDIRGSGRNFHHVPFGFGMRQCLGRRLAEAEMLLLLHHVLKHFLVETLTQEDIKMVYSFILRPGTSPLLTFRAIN
The experiment in a line: Inhibition of human CYP11B2 expressed in hamster V79 MZh cells assessed as conversion of [4-14C]-11-deoxycorticosterone substrate at 500 nM by HPTLC assay. Conditions: V79MZh. The series is classed as cell-based. The essentials: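 V79 MZh cells expressing human CYP11B2 given [4-14C]-11-deoxycorticosterone, 100 nM, with inhibitor at a single 500 nM concentration. Ethyl acetate extraction, then HPTLC/phosphoimager readout of conversion. Percent inhibition is the mean of at least three experiments.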

The target of another series is CYP2C19 (Homo sapiens, UniProt P33261). Description: Inhibition of human CYP2C19 expressed in baculovirus-infected insect microsomes at 10 uM. Format: ADME, Microsome. In outline: (§1)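 Recombinant human CYP1A2, 2B6, 2C9, 2C19, 2D6 or 3A4 in baculovirus-infected insect microsomes (Supersomes), run per manufacturer's protocol. Inhibitor at 1 and 10 μM; percent inhibition is the mean of two experiments.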
Chain of CYP2C19 (P33261 whole entry): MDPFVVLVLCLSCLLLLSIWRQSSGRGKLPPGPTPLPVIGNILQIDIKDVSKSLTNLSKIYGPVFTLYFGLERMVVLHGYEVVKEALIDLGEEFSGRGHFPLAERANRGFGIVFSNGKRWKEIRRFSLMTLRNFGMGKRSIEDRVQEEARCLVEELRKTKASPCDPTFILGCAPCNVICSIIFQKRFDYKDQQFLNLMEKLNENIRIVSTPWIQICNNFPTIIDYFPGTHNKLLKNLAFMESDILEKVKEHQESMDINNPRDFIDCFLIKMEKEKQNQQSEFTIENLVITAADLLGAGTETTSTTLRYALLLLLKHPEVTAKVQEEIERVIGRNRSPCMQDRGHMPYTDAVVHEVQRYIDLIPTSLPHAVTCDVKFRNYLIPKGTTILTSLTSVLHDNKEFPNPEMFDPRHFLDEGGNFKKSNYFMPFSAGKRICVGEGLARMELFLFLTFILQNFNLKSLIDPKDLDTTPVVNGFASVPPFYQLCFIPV

For series [2], the target named is T2, CYP2D6 (Homo sapiens, UniProt P10635). Description: Inhibition of human CYP2D6 expressed in baculovirus-infected insect microsomes at 1 uM. The series is classed as ADME, Microsome. The essentials: as §1
T2 sequence (P10635 whole entry): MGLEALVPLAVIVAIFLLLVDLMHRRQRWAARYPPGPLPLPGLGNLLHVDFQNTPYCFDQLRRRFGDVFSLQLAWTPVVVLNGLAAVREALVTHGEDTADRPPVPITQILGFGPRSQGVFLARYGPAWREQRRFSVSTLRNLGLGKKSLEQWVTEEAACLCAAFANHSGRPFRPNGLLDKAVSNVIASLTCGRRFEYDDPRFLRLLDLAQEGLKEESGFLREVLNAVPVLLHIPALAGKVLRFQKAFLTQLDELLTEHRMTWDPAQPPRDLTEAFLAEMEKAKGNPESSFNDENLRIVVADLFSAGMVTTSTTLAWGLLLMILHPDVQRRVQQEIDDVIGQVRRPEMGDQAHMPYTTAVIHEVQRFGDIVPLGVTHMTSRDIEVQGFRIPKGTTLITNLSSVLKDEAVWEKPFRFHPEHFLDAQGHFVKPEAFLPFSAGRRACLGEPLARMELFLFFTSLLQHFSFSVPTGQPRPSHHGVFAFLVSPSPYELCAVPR
Series [3] addresses T1, Cytochrome P450 11B2, mitochondrial. The experiment in a line: Inhibition of human CYP11B2 expressed in hamster V79 MZh cells assessed as conversion of [4-14C]-11-deoxycorticosterone substrate by HPTLC assay. The series is classed as cell-based. In outline: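 Hamster V79 MZh fibroblasts expressing human CYP11B2 incubated with [4-14C]-11-deoxycorticosterone (100 nM) and inhibitor at ≥3 concentrations; reaction stopped with ethyl acetate, steroids extracted after shaking and centrifugation (10000g, 2 min). Substrate conversion read by HPTLC with phosphoimaging.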

Series [4] has as its target T3, Cytochrome P450 11B1, mitochondrial (Homo sapiens, UniProt P15538).
T3 sequence (P15538 whole entry): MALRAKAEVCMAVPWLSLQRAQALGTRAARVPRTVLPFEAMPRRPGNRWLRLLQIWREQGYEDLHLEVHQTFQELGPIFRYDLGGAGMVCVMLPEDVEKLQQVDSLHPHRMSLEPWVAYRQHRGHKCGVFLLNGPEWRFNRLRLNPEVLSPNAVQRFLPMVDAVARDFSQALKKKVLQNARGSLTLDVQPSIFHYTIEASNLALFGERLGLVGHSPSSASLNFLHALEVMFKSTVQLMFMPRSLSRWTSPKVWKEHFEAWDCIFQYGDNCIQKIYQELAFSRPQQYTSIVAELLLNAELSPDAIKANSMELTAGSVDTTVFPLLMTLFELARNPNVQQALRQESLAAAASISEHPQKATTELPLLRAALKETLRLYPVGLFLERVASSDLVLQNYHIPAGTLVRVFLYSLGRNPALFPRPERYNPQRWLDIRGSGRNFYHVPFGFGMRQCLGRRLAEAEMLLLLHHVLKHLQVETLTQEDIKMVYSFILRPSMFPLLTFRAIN
The experiment in a line: Inhibition of human CYP11B1 expressed in hamster V79 MZh cells assessed as conversion of [4-14C]-11-deoxycorticosterone substrate by HPTLC assay. Format: cell-based. The essentials:
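V79 MZh hamster fibroblasts stably expressing human CYP11B1 or CYP11B2 incubated with [4-14C]-11-deoxycorticosterone, 100 nM, plus inhibitor at ≥3 concentrations. Reaction stopped with ethyl acetate, steroids extracted into the organic phase, and substrate conversion quantified by HPTLC with phosphoimaging. IC50 is the mean of at least three experiments.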

For a further series, the target named is T4, CYP17 (Homo sapiens, UniProt P05093).
T4 sequence (P05093 whole entry): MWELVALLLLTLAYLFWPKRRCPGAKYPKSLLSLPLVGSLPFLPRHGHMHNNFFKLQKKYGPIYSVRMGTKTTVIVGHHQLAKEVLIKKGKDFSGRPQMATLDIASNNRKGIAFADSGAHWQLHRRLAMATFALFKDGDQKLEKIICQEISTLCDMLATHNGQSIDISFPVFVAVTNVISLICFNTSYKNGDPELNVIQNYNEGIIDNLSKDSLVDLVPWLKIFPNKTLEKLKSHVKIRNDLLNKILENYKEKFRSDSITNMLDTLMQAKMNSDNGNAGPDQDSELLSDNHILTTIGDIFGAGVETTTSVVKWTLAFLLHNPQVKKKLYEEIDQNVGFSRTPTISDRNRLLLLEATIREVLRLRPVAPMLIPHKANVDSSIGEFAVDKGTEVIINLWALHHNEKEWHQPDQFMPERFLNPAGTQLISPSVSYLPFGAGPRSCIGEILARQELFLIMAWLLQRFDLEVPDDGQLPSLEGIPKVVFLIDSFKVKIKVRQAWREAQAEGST
The experiment in a line: Inhibition of human CYP17 expressed in Escherichia coli using progesterone substrate at 2 uM. Conditions: recombinant human CYP17 expressed in Escherichia coli, probe progesterone. The essentials:
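50000g sediment of E. coli homogenate recombinantly expressing human CYP17. Progesterone substrate at 25 μM, inhibitor tested at 2 μM.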

Another series deals with T5, CYP1A2 (Homo sapiens, UniProt P05177).
T5 sequence (P05177 whole entry): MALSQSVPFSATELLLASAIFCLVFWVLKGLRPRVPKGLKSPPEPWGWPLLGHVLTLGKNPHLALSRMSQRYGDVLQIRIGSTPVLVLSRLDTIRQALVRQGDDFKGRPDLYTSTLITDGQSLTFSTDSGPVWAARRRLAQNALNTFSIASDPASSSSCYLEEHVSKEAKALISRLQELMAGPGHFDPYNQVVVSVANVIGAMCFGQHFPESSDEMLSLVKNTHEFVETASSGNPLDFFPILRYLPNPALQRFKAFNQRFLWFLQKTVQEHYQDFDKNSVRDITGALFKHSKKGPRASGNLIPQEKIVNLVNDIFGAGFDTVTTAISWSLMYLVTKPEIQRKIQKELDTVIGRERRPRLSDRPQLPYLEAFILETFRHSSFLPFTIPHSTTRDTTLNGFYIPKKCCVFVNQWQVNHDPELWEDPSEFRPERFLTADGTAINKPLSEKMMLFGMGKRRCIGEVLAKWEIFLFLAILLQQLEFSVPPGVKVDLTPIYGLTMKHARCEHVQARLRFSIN
Description: Inhibition of human CYP1A2 expressed in baculovirus-infected insect microsomes at 1 uM. Format: ADME, Microsome. In outline: as §1

Series [5] concerns the target T2, CYP2D6. The experiment in a line: Inhibition of human CYP2D6 expressed in baculovirus-infected insect microsomes at 10 uM. Format: ADME, Microsome. In outline: as §1

Some results are limits rather than exact numbers.

In the case of `O=C1CCc2cc(-c3cncc(-c4cccc(F)c4)c3)cc3c2N1CC3`, the inhibition at 0.5 µM in series [1] is 97%. The inhibition at 10 µM on CYP2C19 turned out to be 21%; against CYP2D6 [5], 9%. The inhibition at 1 µM against CYP2D6 [2] was under 5%; against CYP1A2 it was 9%. Also, the IC50 in series [3] was found to be 0.0014 µM; in series [4], 0.49 µM. Moreover, the inhibition at 2 µM on CYP17 is 7%.
Regarding `COc1cncc(-c2cc3c4c(c2)CCN4C(=O)CC3)c1`, in series [1], the inhibition at 0.5 µM came to 98%. Further, the inhibition at 10 µM was found to be 30% at CYP2C19 and 13% on CYP2D6 [5]. Moreover, the inhibition at 1 µM against CYP2D6 [2] was 9%; on CYP1A2, 37%. The IC50 in series [3] stood at 0.0006 µM; in series [4], 0.247 µM. Moreover, the inhibition at 2 µM at CYP17 was under 5%.
On to `O=C1CCc2cc(-c3cccnc3)cc3c2N1CC3`, for which the inhibition at 0.5 µM in series [1] turned out to be 90%. The inhibition at 10 µM against CYP2C19 and against CYP2D6 [5] was under 5% throughout. Further, the inhibition at 1 µM was under 5% against CYP2D6 [2] and 8% at CYP1A2. In addition, the IC50 is 0.0011 µM in series [3] and 0.715 µM in series [4]. Also, the inhibition at 2 µM at CYP17 came out at 6%.
With `O=C1CCc2cc(-c3cccnc3)cc3c2N1CCC3`, in series [1], the inhibition at 0.5 µM came to 95%. The same compound showed an inhibition at 10 µM at CYP2C19 of 44%. For the same compound, the IC50 stood at 0.0024 µM in series [3] and 2.3 µM in series [4]. The inhibition at 2 µM at CYP17 worked out at 6%. The compound further came in with an inhibition at 1 µM against CYP1A2 of 41%.

By inhibition is commonly meant the relative decrease from the control value, in per cent. What is called IC50 is the concentration needed to halve the response being measured.
